{
  "source": "ChEMBL document CHEMBL1131058",
  "about": "“Studies on quinazolines and 1,2,4-benzothiadiazine 1,1-dioxides. 8.1, 2 synthesis and pharmacological evaluation of tricyclic fused quinazolines and 1,2,4-benzothiadiazine 1,1-dioxides as potential alpha1-adrenoceptor antagonists” (J Med Chem, 1998)",
  "key": {"[1]": {"target": "Serotonin 1 (5-HT1) receptor (Rattus norvegicus, UniProt P28564+P30940+P19327+P28565)", "experiment": "Compound is evaluated for binding affinity towards 5-hydroxytryptamine 1 receptor using [3H]5-HT in rat brain cortex", "type": "tissue-based", "in_short": "(§1)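 Contract radioligand competition binding. Sources: 5-HT1 and 5-HT1A in rat brain cortex; 5-HT2 and σ2 in rat brain; σ in guinea pig brain; D2, rhD2 and rhD3 in CHO cells with [³H]spiperone; H1 in guinea pig lung with [³H]pyrilamine. Inhibition constants reported; no constant given where inhibition at 10 µM was below 50%.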"}, "Histamine H1 receptor": {"target": "Histamine H1 receptor (Cavia porcellus, UniProt P31389)", "sequence (P31389 whole entry)": "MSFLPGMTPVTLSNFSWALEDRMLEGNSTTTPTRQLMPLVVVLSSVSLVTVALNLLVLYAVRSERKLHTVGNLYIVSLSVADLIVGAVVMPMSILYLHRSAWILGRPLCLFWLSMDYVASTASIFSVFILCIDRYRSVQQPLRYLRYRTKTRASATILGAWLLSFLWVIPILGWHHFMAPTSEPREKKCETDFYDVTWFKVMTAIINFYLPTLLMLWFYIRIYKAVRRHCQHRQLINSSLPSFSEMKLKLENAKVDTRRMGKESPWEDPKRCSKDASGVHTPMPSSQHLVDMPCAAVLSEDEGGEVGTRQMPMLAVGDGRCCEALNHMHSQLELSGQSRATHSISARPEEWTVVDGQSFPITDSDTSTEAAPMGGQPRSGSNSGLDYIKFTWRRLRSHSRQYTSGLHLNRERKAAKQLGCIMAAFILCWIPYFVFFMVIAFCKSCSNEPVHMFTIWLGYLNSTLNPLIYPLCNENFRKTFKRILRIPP", "experiment": "Compound is evaluated for binding affinity towards Histamine H1 receptor using [3H]pyrilamine in guinea pig lung", "type": "tissue-based", "in_short": "as §1"}, "[2]": {"target": "Sodium channel alpha subunits; brain (Types I, II, III) (Rattus norvegicus) (UniProt P04775+P04774+P08104)", "sequence (P04775 whole entry, looked up, other chains not shown)": "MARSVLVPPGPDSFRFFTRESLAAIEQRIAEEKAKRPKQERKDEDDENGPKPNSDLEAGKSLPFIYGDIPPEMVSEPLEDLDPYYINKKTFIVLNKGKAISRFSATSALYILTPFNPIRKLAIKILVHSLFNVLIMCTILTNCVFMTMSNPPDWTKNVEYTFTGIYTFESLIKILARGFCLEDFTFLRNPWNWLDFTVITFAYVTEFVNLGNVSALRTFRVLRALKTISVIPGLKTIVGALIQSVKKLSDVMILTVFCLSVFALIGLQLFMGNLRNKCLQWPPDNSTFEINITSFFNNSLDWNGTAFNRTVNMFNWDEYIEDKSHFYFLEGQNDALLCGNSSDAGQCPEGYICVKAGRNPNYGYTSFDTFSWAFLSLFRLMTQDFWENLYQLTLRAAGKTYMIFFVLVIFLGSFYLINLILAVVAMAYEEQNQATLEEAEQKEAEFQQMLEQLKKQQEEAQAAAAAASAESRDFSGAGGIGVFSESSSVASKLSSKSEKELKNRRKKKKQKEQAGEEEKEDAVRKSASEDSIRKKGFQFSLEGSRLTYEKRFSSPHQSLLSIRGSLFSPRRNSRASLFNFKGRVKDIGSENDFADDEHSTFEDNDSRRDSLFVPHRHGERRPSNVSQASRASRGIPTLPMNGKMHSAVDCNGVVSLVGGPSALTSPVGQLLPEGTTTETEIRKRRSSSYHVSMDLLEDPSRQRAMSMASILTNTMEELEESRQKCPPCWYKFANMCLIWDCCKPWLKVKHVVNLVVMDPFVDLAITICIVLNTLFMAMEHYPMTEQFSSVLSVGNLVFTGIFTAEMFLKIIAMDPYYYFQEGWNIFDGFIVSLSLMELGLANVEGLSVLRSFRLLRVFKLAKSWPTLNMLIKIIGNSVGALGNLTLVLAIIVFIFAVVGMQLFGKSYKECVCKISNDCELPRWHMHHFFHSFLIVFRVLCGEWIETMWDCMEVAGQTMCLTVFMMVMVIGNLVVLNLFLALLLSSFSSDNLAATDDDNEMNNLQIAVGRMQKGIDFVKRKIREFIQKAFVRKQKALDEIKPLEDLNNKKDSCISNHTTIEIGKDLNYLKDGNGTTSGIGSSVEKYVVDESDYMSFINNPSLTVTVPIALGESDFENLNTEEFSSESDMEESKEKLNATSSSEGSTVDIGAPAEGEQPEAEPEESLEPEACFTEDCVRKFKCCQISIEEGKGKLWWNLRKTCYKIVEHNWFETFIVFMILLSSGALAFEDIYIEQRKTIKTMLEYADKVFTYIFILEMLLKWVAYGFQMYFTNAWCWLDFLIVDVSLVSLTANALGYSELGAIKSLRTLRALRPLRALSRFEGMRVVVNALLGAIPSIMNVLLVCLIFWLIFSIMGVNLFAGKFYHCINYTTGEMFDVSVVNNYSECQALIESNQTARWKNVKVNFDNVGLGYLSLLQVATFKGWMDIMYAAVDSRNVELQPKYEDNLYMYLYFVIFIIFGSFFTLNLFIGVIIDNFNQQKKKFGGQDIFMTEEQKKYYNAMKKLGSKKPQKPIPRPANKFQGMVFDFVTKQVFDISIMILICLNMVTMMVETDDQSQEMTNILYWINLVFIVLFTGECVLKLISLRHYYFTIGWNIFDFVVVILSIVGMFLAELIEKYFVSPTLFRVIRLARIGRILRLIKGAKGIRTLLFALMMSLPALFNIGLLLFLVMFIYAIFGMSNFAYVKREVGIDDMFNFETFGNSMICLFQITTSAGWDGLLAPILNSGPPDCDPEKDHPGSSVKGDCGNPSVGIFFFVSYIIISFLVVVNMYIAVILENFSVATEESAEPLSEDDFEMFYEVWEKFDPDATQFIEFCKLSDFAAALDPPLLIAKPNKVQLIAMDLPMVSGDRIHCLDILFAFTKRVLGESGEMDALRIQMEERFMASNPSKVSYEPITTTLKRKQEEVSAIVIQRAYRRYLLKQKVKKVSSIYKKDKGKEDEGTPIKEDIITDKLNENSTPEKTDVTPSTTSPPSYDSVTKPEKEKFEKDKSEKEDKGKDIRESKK", "sequence (P08104 whole entry, looked up, other chains not shown)": "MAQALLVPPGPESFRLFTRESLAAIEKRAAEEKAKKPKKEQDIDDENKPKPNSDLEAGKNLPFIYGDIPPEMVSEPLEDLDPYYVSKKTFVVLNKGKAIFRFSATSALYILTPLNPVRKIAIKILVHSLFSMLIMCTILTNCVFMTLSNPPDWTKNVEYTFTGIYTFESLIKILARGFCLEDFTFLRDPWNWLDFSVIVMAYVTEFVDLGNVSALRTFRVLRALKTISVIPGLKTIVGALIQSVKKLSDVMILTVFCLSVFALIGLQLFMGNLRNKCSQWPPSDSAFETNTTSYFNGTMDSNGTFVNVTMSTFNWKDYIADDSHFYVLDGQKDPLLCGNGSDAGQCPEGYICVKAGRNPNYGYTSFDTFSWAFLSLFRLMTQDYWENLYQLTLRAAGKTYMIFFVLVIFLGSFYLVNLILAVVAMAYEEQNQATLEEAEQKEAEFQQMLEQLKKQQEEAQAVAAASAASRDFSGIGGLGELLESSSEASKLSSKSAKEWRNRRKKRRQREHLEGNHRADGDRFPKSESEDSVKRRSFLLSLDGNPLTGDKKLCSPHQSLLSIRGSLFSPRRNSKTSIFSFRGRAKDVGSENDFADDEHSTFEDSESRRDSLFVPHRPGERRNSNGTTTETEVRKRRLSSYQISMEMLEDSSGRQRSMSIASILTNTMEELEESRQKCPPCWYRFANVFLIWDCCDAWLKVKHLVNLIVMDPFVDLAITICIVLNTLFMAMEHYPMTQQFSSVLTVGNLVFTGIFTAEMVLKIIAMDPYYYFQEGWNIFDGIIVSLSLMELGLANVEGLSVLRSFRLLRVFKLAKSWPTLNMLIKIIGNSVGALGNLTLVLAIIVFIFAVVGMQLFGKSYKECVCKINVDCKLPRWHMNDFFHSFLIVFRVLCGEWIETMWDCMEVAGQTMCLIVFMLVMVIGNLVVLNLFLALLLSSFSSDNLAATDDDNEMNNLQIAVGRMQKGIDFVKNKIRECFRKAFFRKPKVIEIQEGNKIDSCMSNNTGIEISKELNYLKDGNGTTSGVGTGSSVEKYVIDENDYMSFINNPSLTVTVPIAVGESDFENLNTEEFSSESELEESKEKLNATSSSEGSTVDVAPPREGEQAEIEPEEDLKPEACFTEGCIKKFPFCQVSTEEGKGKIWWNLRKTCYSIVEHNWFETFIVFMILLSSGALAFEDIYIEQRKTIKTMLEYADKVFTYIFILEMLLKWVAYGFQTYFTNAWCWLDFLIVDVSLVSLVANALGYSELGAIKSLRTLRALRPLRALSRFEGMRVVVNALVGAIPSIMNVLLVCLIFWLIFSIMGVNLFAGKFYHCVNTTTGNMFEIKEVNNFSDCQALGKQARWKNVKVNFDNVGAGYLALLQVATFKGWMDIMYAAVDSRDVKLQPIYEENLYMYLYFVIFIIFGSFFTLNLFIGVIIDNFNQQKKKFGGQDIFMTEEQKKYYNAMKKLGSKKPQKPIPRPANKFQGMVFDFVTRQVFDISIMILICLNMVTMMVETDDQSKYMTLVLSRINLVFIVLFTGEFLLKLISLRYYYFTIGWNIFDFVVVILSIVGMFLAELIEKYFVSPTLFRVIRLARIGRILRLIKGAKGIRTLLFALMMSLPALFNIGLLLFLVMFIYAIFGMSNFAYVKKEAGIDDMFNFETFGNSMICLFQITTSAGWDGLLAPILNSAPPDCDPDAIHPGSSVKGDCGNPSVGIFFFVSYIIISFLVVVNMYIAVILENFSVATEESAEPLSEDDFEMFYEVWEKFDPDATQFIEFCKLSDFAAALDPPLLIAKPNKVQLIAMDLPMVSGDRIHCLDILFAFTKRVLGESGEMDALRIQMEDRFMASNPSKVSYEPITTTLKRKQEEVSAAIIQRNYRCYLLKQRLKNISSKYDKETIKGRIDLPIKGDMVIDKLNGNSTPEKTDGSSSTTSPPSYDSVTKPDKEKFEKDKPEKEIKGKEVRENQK", "experiment": "Displacement of [3H]batrachotoxin from rat brain sodium channel at 10 uM", "type": "tissue-based", "in_short": "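Radioligand competition binding was done by an outside contract lab (Pan Lab). Inhibition constants (Ki) were derived from displacement of the stated tritiated ligand. Each compound was tested at 10 µM. Where inhibition at that concentration stayed below 50%, no Ki was reported.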"}, "[3]": {"target": "T1, Adrenergic receptor alpha-1 (Rattus norvegicus, UniProt P15823+P23944+P43140)", "T1 sequence (P15823 whole entry)": "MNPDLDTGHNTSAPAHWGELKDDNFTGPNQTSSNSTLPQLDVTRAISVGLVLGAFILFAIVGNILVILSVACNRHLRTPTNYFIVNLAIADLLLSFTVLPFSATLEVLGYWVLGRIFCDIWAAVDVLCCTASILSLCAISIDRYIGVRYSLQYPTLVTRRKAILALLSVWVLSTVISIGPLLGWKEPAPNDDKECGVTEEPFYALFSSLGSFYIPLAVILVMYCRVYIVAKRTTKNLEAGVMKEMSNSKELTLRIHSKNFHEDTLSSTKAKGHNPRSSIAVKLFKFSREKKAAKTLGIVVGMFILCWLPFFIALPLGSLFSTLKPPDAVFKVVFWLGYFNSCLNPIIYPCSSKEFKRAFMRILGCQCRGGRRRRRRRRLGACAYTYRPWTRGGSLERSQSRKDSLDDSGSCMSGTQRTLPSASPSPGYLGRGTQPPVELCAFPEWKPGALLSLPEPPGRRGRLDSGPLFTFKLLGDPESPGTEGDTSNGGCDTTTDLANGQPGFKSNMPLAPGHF", "T1 sequence (P23944 whole entry)": "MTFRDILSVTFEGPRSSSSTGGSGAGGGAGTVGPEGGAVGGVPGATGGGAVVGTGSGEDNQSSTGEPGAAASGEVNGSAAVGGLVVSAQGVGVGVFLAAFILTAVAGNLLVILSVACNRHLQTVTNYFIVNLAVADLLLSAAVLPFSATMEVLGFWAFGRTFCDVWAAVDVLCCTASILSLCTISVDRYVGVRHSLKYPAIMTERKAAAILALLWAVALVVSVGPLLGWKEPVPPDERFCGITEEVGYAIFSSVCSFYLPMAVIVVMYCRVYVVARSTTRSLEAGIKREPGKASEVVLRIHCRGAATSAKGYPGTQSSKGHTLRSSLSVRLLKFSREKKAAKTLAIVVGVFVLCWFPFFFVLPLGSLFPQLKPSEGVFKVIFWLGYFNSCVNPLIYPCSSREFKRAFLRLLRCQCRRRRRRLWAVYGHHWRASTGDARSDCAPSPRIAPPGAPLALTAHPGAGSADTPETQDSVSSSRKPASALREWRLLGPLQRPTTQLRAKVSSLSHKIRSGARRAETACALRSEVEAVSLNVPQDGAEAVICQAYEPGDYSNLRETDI", "T1 sequence (P43140 whole entry)": "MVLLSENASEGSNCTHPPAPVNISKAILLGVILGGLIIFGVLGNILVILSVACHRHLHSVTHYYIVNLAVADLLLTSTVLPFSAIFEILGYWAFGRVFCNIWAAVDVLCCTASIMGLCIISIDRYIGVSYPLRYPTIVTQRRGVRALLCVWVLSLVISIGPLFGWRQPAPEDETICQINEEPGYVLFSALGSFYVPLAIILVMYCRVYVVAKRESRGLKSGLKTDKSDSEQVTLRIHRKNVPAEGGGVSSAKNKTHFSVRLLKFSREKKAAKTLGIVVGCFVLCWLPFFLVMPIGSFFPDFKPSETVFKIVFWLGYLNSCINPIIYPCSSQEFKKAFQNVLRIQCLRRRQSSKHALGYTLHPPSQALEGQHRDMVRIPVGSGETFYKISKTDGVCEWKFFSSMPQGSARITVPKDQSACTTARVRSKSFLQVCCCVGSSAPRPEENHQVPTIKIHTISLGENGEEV", "experiment": "Compound is evaluated for binding affinity towards Alpha-1 adrenergic receptor in rat brain cortex membrane", "type": "cell membranes", "in_short": "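Triplicate competition binding against 0.2-0.25 nM [³H]prazosin in Tris buffer pH 7.4, 30 min at room temperature. Competitor range 0.1-200 nM. Nonspecific binding defined with 10 µM phentolamine. Reaction stopped by GF/B filtration with two cold Tris washes. Membrane protein 300-400 µg per assay. Ki calculated from the data; mean ± SEM of 3-6 experiments.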"}, "D(2) dopamine receptor": {"target": "D(2) dopamine receptor (Homo sapiens, UniProt P14416)", "sequence (P14416 whole entry)": "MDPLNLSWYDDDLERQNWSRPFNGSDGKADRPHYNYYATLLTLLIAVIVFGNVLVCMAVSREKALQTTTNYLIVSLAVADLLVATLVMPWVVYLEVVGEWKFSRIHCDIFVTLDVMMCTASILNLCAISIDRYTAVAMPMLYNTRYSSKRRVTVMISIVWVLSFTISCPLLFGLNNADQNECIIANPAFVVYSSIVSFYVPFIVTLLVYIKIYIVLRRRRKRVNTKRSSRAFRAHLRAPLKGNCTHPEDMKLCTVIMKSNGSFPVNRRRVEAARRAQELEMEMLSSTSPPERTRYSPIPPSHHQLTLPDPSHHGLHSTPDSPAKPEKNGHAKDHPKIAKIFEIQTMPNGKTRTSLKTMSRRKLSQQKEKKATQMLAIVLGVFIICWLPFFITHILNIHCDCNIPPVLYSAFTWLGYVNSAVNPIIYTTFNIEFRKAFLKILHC", "experiment": "Compound is evaluated for binding affinity towards Dopamine receptor D2 using [3H]spiperone in CHO cells", "type": "cell-based", "in_short": "as §1"}, "Sigma 2 receptor": {"target": "Sigma 2 receptor", "experiment": "Binding affinity towards Sigma 2 receptor using [3H]ifenprodil in rat brain at 10 uM", "type": "tissue-based", "in_short": "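Single-concentration screen at 10 µM in contract radioligand binding assays. Records whether inhibition of specific radioligand binding stayed below 50%.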"}},
  "data": [
    {"molecule": "COc1ccccc1N1CCN(CC2CN3C(=O)Nc4ccccc4C3=N2)CC1", "note": "(stereo unspecified)", "values": [
      {"measurement": "Ki", "setting": "[1]", "value": 2500, "unit": "nM"},
      {"measurement": "Ki", "setting": "Histamine H1 receptor", "value": 961, "unit": "nM"},
      {"measurement": "inhibition", "setting": "[2]", "value": "< 50", "unit": "%"}
    ]},
    {"molecule": "Oc1nc2ccccc2c2ncc(CN3CCN(c4ccccc4Cl)CC3)n12", "values": [
      {"measurement": "Ki", "setting": "[3]", "value": 7.12, "unit": "nM"}
    ]},
    {"molecule": "COc1ccccc1N1CCN(CC2CN=C3c4ccccc4N=C(SC)N32)CC1", "note": "(stereo unspecified)", "values": [
      {"measurement": "Ki", "setting": "D(2) dopamine receptor", "value": 449, "unit": "nM"},
      {"measurement": "Inhibition", "setting": "Sigma 2 receptor", "value": "< 50", "unit": "%"}
    ]}
  ]
}
